Only some compounds are listed: those with a hit (about 2.1% of all), similar ones and a draw of the others.
SMARCA2 activ – SMARCA2 function activation, primary screen | MG213 cells, MMTV-luciferase reporter, dexamethasone, overnight | activation, % at 9.1 µM | AID 652017 | hit rate 1% among 370,000; in the data active = activation above about 7.8%
MC4R ag barr – activates human MC4R beta-arrestin recruitment; P32245; U2OS MC4R beta-arrestin complementation, luminescence; percent of melanotan II response, DMSO zero; activation, % at 8.9 µM; hit rate 0.98% among 360,000;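 active = activation above a per-plate cutoff, the mean activation of sample wells on that plate plus 3 SD, cut at about 8% in these data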
Target sequence (P32245 whole entry, looked up): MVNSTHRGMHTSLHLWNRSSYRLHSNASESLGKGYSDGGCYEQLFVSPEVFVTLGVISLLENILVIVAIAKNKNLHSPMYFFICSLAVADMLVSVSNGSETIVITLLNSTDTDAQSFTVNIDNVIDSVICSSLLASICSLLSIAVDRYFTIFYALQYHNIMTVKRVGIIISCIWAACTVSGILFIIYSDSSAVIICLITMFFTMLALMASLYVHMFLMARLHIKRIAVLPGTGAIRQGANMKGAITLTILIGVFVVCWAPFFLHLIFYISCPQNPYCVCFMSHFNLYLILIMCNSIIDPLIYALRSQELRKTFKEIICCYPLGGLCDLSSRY
F508del corr – correctors of CFTR F508del function in bronchial epithelial cells | activity (quench increase), % at 7.58 µM | CFBE cells, YFP halide quenching; stimulated with forskolin plus potentiator P3; % fluorescence drop versus neutral controls | hit rate 0.36% among 350,000;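 active = mean added fluorescence quench of at least 8% versus neutral control, with both replicates also reaching 8%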;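 also: cells transiently co-express mutant CFTR-F508del with the halide-sensitive YFP; corrector assay measuring rescue of mutant channel to the surface after 24 h compound exposure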
MC4R antagonist – antagonists of human melanocortin 4 receptor (MC4R) | hit rate 0.48% among 360,000 | P32245 | inhibition, % at 6.5 µM | MC4R-expressing cells, MTII-stimulated cAMP, LANCE TR-FRET | AID 540295;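 active = inhibition above its plate's cutoff, the mean of tested wells on that plate plus 3 SD, cut at about 29% in these data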
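System – human MC4R-expressing U2OS cells · Also added – Melanotan II · Dosing – one concentration, 6.5 µM nominal · Timing – 30-min compound, 1-h challenge, 1-h detection, room temperature · Measured by – Eu-cAMP/anti-cAMP TR-FRET, emission 671 nm · Replicates – singlicate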
SMARCA2 act conf – SMARCA2 activation, confirmation screen; shares compounds with SMARCA2 activ; MG213 cells, MMTV-luciferase with dexamethasone, luminescence, overnight; MG213 cells expressing E1A, Rb sequestered; DMSO wells 0%, reference activator 100%; activation, % at 9.1 µM; hit rate 30% among 3,500; AID 652260;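 active = activation above its plate's cutoff, the mean activation of tested wells plus 3 SD, cut at about 7.9% in these data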
GAL4-VP16 Luc – activates GAL4-VP16 luciferase, flagging SMARCA2 activator hits; shares compounds with SMARCA2 activ; HEK293 GAL4-VP16 pG5luc reporter, luciferase luminescence; scaled: DMSO wells 0%, SAHA wells 100%; activation, % at 9.1 µM; hit rate 41% among 3,500;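 active = activation above the solvent-only control well mean plus 3 SD, averaged across control plates, cut at about 5.2% in these data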
Hits are given with their value; 0 = inactive; - = no result shown.

SMILES | SMARCA2 activ | MC4R ag barr | F508del corr | MC4R antagonist | SMARCA2 act conf | GAL4-VP16 Luc
COc1ccccc1NS(=O)(=O)c1ccc2oc(N)nc2c1 | 10.6 | 0 | 0 | 0 | 0 | 0
COC1=CC(=O)C(O)=C(CCCCCCC/C=C/CCCCCCCC2=C(O)C(=O)C=C(OC)C2=O)C1=O | - | 0 | - | 0 | - | -
CSc1c(CC(=O)NCCCO)n(Cc2ccccc2)c2ccccc12 | 0 | 0 | 0 | 0 | - | -
Cc1ccc2nc(-c3ccc(SCC(=O)Nc4ccc5c(c4)OCCO5)nc3)[nH]c2c1 | 9.8 | 0 | - | 0 | 0 | 19
O=C(C[C@@H]1CC[C@@H](NC(=O)Nc2ccc(F)cc2)[C@H](CO)O1)NCc1cccc(F)c1 | - | - | 0 | - | - | -
O=C(Cc1ccccc1)Nc1nc(-c2cccs2)cs1 | 11 | 0 | - | 0 | 0 | 6.4
CC(C)OC(=O)c1ccc(N2C(=O)C3CC=CCC3C2=O)cc1 (configuration not stated) | 8.8 | 0 | - | 0 | 0 | 0
O=C(C[C@@H]1CC[C@@H]2[C@H](COC[C@H](O)CN2S(=O)(=O)c2cccc(Cl)c2)O1)NCc1ccncn1 | - | - | 0 | - | - | -
COc1ccccc1NC(=O)N[C@@H]1CC[C@H](CCNS(=O)(=O)c2ccc(C)cc2)O[C@@H]1CO | - | - | 0 | - | - | -
COCc1cc(C)nc(SCC(=O)Nc2ccc(C)c(C)c2)c1C#N | 8.1 | 0 | - | 0 | 0 | 0
Cc1cc2nc(-c3ccc(SCC(=O)Nc4ccc5c(c4)OCCO5)nc3)[nH]c2cc1C | 0 | 0 | 0 | 0 | - | -
O=C(CSc1ccccn1)Nc1ccc2c(c1)OCCO2 | 8.4 | 0 | 0 | 0 | 8.4 | 12
C=C(c1ccc(OC)cc1)c1ccc(OC)cc1 | 9.3 | 0 | - | 0 | 0 | 0
O=C(Cc1ccc(Cl)cc1)N/N=C1\CCCc2ccccc21 | 0 | 0 | - | 0 | - | -
CS/C(=N\N(C)C(N)=O)c1ccccc1 | 8.4 | 0 | - | 0 | 0 | 0
Cc1noc(C)c1S(=O)(=O)Nc1ccc2c(c1)C(=O)N([C@@H](C)CO)C[C@@H](C)[C@@H](CN(C)S(=O)(=O)c1c(C)noc1C)O2 | - | - | 0 | - | - | -
COc1c2c(c3c(c1OC)c(=O)c1ccccc1n3C)OCO2 | 0 | 0 | 0 | 0 | - | -
CCOC(=O)N/N=C(\CCC(=O)O)c1cccs1 | 0 | 0 | 0 | 0 | - | -
Fc1cccc(F)c1-n1c(CN2CCOCC2)csc1=S | 8.7 | 0 | 0 | 0 | 0 | 0
CCc1noc2cc(-c3ccccc3)n(C)c(=O)c12 | 9.7 | - | 0 | - | 14 | 6.8
CCN(C(=O)COC(=O)/C(C#N)=C/c1ccc(N(C)C)cc1)C1CCS(=O)(=O)C1 (configuration not stated) | 8.3 | 0 | 0 | 0 | 0 | 0
O=C(Nc1nc(-c2cccc(Br)c2)cs1)Oc1ccccc1 | 8.4 | 0 | 0 | 0 | 8.0 | 0
CNC(=O)C[C@H]1CC[C@H]2[C@@H](COc3ccc(NC(=O)NC(C)C)cc3C(=O)N2C)O1 | - | - | 0 | - | - | -
O=C(NCc1cccs1)c1cnc(Cl)c(Cl)c1 | 0 | 0 | 0 | 0 | - | -
COc1ccc(CN2CC3(CCN(C(=O)C4CC4)CC3)c3c(n(C)c4cc(OC)ccc34)[C@@H]2CO)cc1 | - | - | 0 | - | - | -
SMILES | SMARCA2 activ | MC4R ag barr | F508del corr | MC4R antagonist | SMARCA2 act conf | GAL4-VP16 Luc
O=C(Nc1ccccc1)C1(c2ccccc2)CC1(Cl)Cl (configuration not stated) | 0 | 0 | - | 0 | - | -
c1ccc(CSCc2cn3ccccc3n2)cc1 | 8.8 | 0 | 0 | 0 | 0 | 7.5
COC(=O)c1cccc(Oc2cccc(C(F)(F)F)c2)n1 | 11 | 0 | 0 | 0 | 0 | 0
C[C@@H]1CN([C@H](C)CO)C(=O)c2cc(C#CC3CCCCC3)cnc2O[C@@H]1CN(C)C(=O)Cc1ccccn1 | - | - | 0 | - | - | -
COCC(=O)Nc1ccc2c(c1)[C@H]1C[C@H](CC(=O)NC3CCCC3)O[C@H](CO)[C@H]1O2 | - | - | 0 | - | - | -
CC(C)NC(=O)N(C)C[C@H]1Oc2ncc(C#CC3CC3)cc2C(=O)N([C@H](C)CO)C[C@H]1C | - | - | 0 | - | - | -
CC1CCCN(C(=O)c2ccc3c(c2)OCCO3)C1 (configuration not stated) | 9.9 | 0 | 0 | 0 | 0 | 5.5
C/C(=N\NC(=O)c1ccc(Cl)cc1)c1cccs1 | 8.4 | 0 | 0 | 0 | 20.4 | 13.6
C[C@@H]1CN([C@@H](C)CO)C(=O)c2cc(NC(=O)Cc3ccccc3)ccc2O[C@H]1CN(C)Cc1ccc(C(=O)O)cc1 | - | - | 0 | - | - | -
O=C(C[C@@H]1C=C[C@H](NC(=O)C2CCC2)[C@H](CO)O1)NCC1CC1 | - | - | 0 | - | - | -
COC(=O)c1ccc(NCc2cc(O)ccc2O)cc1O | 8.5 | 0 | 0 | 0 | 0 | 0
O=C(NCc1ccco1)c1ccc(-c2cccc(Cl)c2)o1 | 9.6 | 0 | 0 | 0 | 12.6 | 5.3
Cc1ccc(C(C)(C)C)cc1S(=O)(=O)N1CC(=O)Nc2ccccc21 | 0 | 0 | 0 | 0 | - | -
O=C(NCc1cccs1)c1cccnc1Cl | 11 | 0 | - | 0 | 0 | 0
COc1ccc(NC(=O)c2ccc(-c3ccc(C(C)=O)cc3)o2)cn1 | 12 | 0 | 0 | 0 | 0 | 0
Cc1cc2cc(C#N)c(N3CCN(S(C)(=O)=O)CC3)nc2cc1C | 9.1 | 0 | 0 | 0 | 0 | 0
COc1ccc(CN(C)C(=O)c2ccc3c(=O)n4c(nc3c2)CCC4)cc1 | 8.2 | 0 | 0 | 0 | 0 | 0
O=C(Nc1cc(N2CCCCC2)ncn1)c1ccccc1 | 0 | 0 | 0 | 0 | - | -
C[C@H]1CN([C@@H](C)CO)C(=O)c2cc(NC(=O)CCN3CCOCC3)ccc2O[C@@H]1CN(C)C(=O)Nc1ccc(F)cc1 | - | - | 0 | - | - | -
CC(=O)N1CC[C@H]2[C@@H]1c1cc(-c3ccc(C#N)cc3)ccc1N(C)[C@H]2CO | - | - | 0 | - | - | -
Cn1nnnc1SCC(=O)Nc1nc2c(s1)CCCC2 | 11 | 0 | - | 0 | 0 | 9.0
COc1ccc2cc(C#N)c(SCC(=O)NNC(=O)Cc3ccccc3)nc2c1 | 9.1 | 0 | - | 0 | 0 | 0
O=C(COC(=O)/C=C/c1ccccc1)Nc1ccc2c(c1)OCCO2 | 0 | 0 | 0 | 0 | - | -
Cc1ccc(NC(=O)c2ncc(Cl)c(Cl)c2Cl)cc1C | 8.2 | 0 | 0 | 0 | 0 | 9.5
COc1ccccc1CCNC(=O)c1cc(-c2ccccn2)nc2ccccc12 | 0 | 0 | 0 | 0 | - | -
Cc1c(Cl)cccc1NC(CC(=O)c1ccccc1)C(=O)O (configuration not stated) | 9.7 | 0 | - | 0 | 0 | 0
CC(C)C[C@@H](CO)N(Cc1ccccc1)S(=O)(=O)N(Cc1ccccc1)[C@H](CO)CC(C)C | - | 0 | - | 0 | - | -

From PubChem BioAssay
